The source of these data is ChEMBL document CHEMBL1125832, “Synthesis and dopaminergic activity of 3-substituted 1-(aminomethyl)-3,4-dihydro-5,6-dihydroxy-1H-2-benzopyrans: characterization of an auxiliary binding region in the D1 receptor” (J Med Chem, 1991).

Experiment [1] has as its system D1 dopamine receptor (Cyprinus carpio). As to the kind of experiment: Intrinsic activity measured relative to dopamine on D1C(R) receptor.
Experiment [2] addresses T1, D(1A) dopamine receptor (Rattus norvegicus, UniProt P18901). As to the kind of experiment: Binding affinity using [125 I] SCH 23982 radioligand competitive binding assay on dopamine receptor D1.
In experiment [3] the target is T2, D(2) dopamine receptor (Rattus norvegicus, UniProt P61169). As to the kind of experiment: Binding affinity using [3H]-spiperone radioligand competitive binding assay against dopamine receptor D2. The essentials: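 Rat striatal membranes in Tris pH 7.4 buffer with salts and ascorbate. [3H]spiperone at 300 pM final; nonspecific binding with 10 μM YM-09151-2. Incubated 20 min at 37 °C, then filtered. Ki derived from IC50 by Cheng-Prusoff.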

Experiment [4] in a line: Intrinsic activity relative to dopamine at D-2 receptor. The format is functional.
The target of experiment [5] is T2, D(2) dopamine receptor. As to the kind of experiment: Concentration required to inhibit 50% dopamine receptor D2 in a cell free homogenate of intermediate lobe of pituitary gland. The format is functional.
Experiment [6] concerns the target D(1A) dopamine receptor (Rattus norvegicus) (UniProt P18901). As to the kind of experiment: Intrinsic activity was measured in relative to dopamine on D1C(S) receptor.
For experiment [7], the target named is T1, D(1A) dopamine receptor. As to the kind of experiment: Inhibition of Dopamine receptor D1 activity by functional cyclase assay using cell free homogenate of rat striatum. The format is tissue-based. The essentials: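 Adenylate cyclase stimulation in cell-free homogenate of rat striatum. EC50 is the concentration giving half-maximal stimulation of cAMP production.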

For experiment [8], the system named is Rattus norvegicus. The experiment is described as follows: Rat rotation experiments were conducted to evaluate rational behavior of the rats by administering at a dose of 30 umol/kg subcutaneously. The class given is functional. In short, it runs like this: (§1)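 Rats with unilateral 6-hydroxydopamine lesions of the nigrostriatal bundle. Compound given subcutaneously or orally at the stated dose. Net contralateral rotations counted over 2 h after dosing and reported as mean ± SEM; negative values indicate ipsilateral turning.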

In experiment [9] the test system is Rattus norvegicus. As to the kind of experiment: Rat rotation experiments were conducted to evaluate rational behavior of the rats by administering at a dose of 15 umol/kg subcutaneously. The format is functional. The essentials: as §1
Experiment [10] deals with Rattus norvegicus. As to the kind of experiment: Rat rotation experiments were conducted to evaluate rational behavior of the rats by administering at a dose of 130 umol/kg subcutaneously. The format is functional. In short, it runs like this:
as §1

Experiment [11] relates to Rattus norvegicus. As to the kind of experiment: Rat rotation experiments were conducted to evaluate rational behavior of the rats by administering at a dose of 65 umol/Kg subcutaneously. The format is functional. The essentials:
as §1

Experiment [12] deals with Rattus norvegicus. The experiment is described as follows: Rat rotation experiments were conducted to evaluate rational behavior of the rats by administering at a dose of 260 umol/kg subcutaneously. The class given is functional. In short, it runs like this: as §1

The structures appear in SMILES notation. pEC50, pKi: −log10 of the molar value.

T1 sequence (P18901 whole entry): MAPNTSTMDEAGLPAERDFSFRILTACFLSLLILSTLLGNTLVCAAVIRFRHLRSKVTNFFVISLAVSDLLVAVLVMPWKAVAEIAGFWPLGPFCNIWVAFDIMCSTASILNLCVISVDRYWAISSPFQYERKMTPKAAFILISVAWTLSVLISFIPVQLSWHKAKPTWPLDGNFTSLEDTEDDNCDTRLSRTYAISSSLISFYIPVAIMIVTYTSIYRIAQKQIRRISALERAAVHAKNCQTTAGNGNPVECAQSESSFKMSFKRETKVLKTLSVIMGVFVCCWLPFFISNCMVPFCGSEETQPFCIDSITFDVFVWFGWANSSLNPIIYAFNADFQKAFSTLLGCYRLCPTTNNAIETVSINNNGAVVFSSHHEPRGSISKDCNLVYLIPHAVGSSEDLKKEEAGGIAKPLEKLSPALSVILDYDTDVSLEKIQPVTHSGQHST
Chain of D(1A) dopamine receptor (Rattus norvegicus) (P18901 whole entry, looked up): as the sequence (P18901 whole entry) above
T2 sequence (P61169 whole entry): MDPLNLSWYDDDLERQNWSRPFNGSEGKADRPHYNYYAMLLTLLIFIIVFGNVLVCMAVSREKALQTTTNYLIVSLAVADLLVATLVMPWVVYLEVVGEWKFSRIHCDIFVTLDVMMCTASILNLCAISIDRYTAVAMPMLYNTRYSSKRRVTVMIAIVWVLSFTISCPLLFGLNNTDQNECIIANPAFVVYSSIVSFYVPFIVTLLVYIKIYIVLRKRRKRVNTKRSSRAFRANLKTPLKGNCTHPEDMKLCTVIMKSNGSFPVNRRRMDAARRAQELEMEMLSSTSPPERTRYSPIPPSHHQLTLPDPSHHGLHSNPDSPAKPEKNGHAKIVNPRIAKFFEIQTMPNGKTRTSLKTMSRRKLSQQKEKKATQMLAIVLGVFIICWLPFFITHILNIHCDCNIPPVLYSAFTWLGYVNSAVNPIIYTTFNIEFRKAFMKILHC

Usually pKi stands for the Ki on a negative log10 scale, so that one unit is a factor of ten. A low value points to a large Ki. The term pEC50 denotes −log10 of the EC50, conventionally taken in molar units. Read a low pEC50 as a high EC50. As for `NC[C@@H]1OC(CC2CCCC2)Cc2c1ccc(O)c2O` (stereo partly drawn), the Intrinsic activity was 124% in experiment [1] and 76% in experiment [4]. The pKi is 7.52 in experiment [2] and 6.11 in experiment [3]. The same molecule showed a negative-log EC50 (pEC50) in experiment [5] of 6.37.
Turning to `COc1ccc(CC2Cc3c(ccc(O)c3O)[C@H](CN)O2)cc1` (stereo partly drawn), the pKi in [2] was 5.58; in [3], 5.57. Further, the pEC50 in experiment [5] was below 5.00.
For the molecule `COc1cccc(C2Cc3c(ccc(O)c3O)[C@H](CN)O2)c1` (stereo partly drawn), the Intrinsic activity in [1] is 107%. The negative-log Ki (pKi) is 6.51 in experiment [2] and 6.12 in experiment [3]. In experiment [5], this molecule had a pEC50 below 5.00.
With `OCCCNC[C@@H]1OC(C2CCCCC2)Cc2c1ccc(O)c2O` (stereo partly drawn), the Intrinsic activity in experiment [1] came to 58%. In addition, the pKi was 5.50 in [2] and 4.91 in experiment [3]. The molecule further gave a pEC50 in experiment [5] below 5.00.
`CNC[C@@H]1OC(C2CCCCC2)Cc2c1ccc(O)c2O` (stereo partly drawn): the figures for the pKi in experiment [2] and in [3] were 7.85 and 6.14, respectively. The same molecule had a pEC50 in experiment [5] below 5.00.
As for `CCCCC1Cc2c(ccc(O)c2O)[C@H](CN)O1` (stereo partly drawn), the Intrinsic activity was found to be 151% in [1] and 80% in [4]. In addition, the pKi in experiment [2] was 6.06; in experiment [3], 6.08. In addition, the pEC50 in experiment [5] is 6.44.
In the case of `NC[C@@H]1OC(C2CCCCCCC2)Cc2c1ccc(O)c2O` (stereo partly drawn), the results for the pKi in [2] and in experiment [3] were 7.05 and 6.47, respectively. Also, the Intrinsic activity in experiment [4] was 70%. Besides, the pEC50 in [5] was 6.12.
Take `Oc1ccc2c(c1O)CC(C1CCCCC1)O[C@H]2CNC1CC1` (stereo partly drawn): the Intrinsic activity in [1] turned out to be 71%. In addition, the figures for the negative-log Ki (pKi) in [2] and in experiment [3] were 6.48 and 6.20, respectively. In addition, in experiment [5], the pEC50 was below 5.00.
With `C#CCNC[C@@H]1OC(C2CCCCC2)Cc2c1ccc(O)c2O` (stereo partly drawn), the Intrinsic activity in [1] was found to be 87%. Besides, the pKi in experiment [2] is 5.33; in [3], 4.94. In [5], this molecule showed a pEC50 below 5.00.
Turning to `C#CCC1Cc2c(ccc(O)c2O)[C@H](CN)O1` (stereo partly drawn), the figures for the pKi in experiment [2] and in [3] were 6.39 and 5.97, respectively. For the same molecule, the Intrinsic activity in experiment [4] turned out to be 100%. The molecule also showed a pEC50 in experiment [5] of 6.54.
As for `CCCCCCC1Cc2c(ccc(O)c2O)[C@H](CN)O1` (stereo partly drawn), the Intrinsic activity in experiment [1] stood at 90%; in experiment [6], 84%; in experiment [4] it was 80%. Besides, the pKi is 6.15 in experiment [2] and 5.26 in experiment [3]. The pEC50 is 7.63 in [7] and 6.11 in [5].
Regarding `C=CCN(C)C[C@@H]1OC(C2CCCCC2)Cc2c1ccc(O)c2O` (stereo partly drawn), the pKi is 5.50 in experiment [2] and 5.59 in [3]. Besides, the pEC50 in [5] was below 5.00.
As to `NC[C@@H]1OC(c2cccc(O)c2)Cc2c1ccc(O)c2O` (stereo partly drawn), the figures for the pKi in experiment [2] and in experiment [3] were 9.31 and 6.23, respectively. In addition, the Intrinsic activity in [4] was determined as 111%. In addition, the negative logarithm of the EC50 (pEC50) in experiment [5] is 6.72.
In the case of `NC[C@@H]1OC(COCc2ccccc2)Cc2c1ccc(O)c2O` (stereo partly drawn), the Intrinsic activity in experiment [1] was 107%; in experiment [4] it was 78%. Also, the pKi in experiment [2] is 5.64; in [3], 6.41. In addition, the pEC50 in experiment [5] is 6.69.
Take `C#CCN(C)C[C@@H]1OC(C2CCCCC2)Cc2c1ccc(O)c2O` (stereo partly drawn): the figures for the pKi in experiment [2] and in experiment [3] were 5.60 and below 5.00, respectively. This molecule had a pEC50 in [5] below 5.00.
Take `NC[C@@H]1OC(COc2ccccc2)Cc2c1ccc(O)c2O` (stereo partly drawn): the Intrinsic activity in experiment [1] worked out at 51%; in experiment [6] it was 64%. The results for the negative-log Ki (pKi) in experiment [2] and in experiment [3] were 6.43 and 5.89, respectively. Moreover, the values for the Activity in experiment [8] and in [9] were 514 and 467, respectively. The values for the negative logarithm of the EC50 (pEC50) in experiment [7] and in experiment [5] were 7.40 and below 5.00, respectively.
Consider `NC[C@@H]1OC(C(c2ccccc2)c2ccccc2)Cc2c1ccc(O)c2O` (stereo partly drawn), for which the values for the pKi in experiment [2] and in experiment [3] were 6.28 and 5.58, respectively. The pEC50 in experiment [5] was below 5.00.
As for `NC[C@@H]1OCCc2c1ccc(O)c2O`, the Activity in experiment [10] is 286; in experiment [11], 93; in experiment [12] it was 584. The pKi in experiment [2] is 5.99; in experiment [3] it was 5.34. Besides, in [4], the Intrinsic activity was 96%. In addition, the pEC50 in experiment [5] is 5.55.
`NC[C@@H]1OC(C23C[C@H]4C[C@@H](C2)C[C@@H](C3)C4)Cc2c1ccc(O)c2O` (stereo partly drawn): in experiment [5], the pEC50 was below 5.00.
Consider `CC[C@H]1Cc2c(ccc(O)c2O)[C@H](CN)O1`, for which the values for the Intrinsic activity in experiment [1] and in [4] were 92% and 76%, respectively. Moreover, the pKi in [2] was 5.75; in experiment [3], below 5.00. In [5], this molecule gave a pEC50 of 5.29.
For `NC[C@@H]1OC(c2ccc(Br)cc2)Cc2c1ccc(O)c2O` (stereo partly drawn), the Intrinsic activity in [1] came to 106%; in experiment [4] it was 94%. In addition, the pKi in [2] was 7.28; in [3], 5.68. Further, the pEC50 in [5] was 6.45.
Regarding `NC[C@@H]1OC(CCc2ccccc2)Cc2c1ccc(O)c2O` (stereo partly drawn), the figures for the Intrinsic activity in [1] and in experiment [6] were 76% and 78%, respectively. The figures for the pKi in experiment [2] and in experiment [3] were 6.61 and 6.17, respectively. Further, the values for the pEC50 in experiment [7] and in experiment [5] were 7.72 and below 5.00, respectively.
For the molecule `Oc1ccc2c(c1O)CC(C1CCCCC1)O[C@H]2CNCc1ccccc1` (stereo partly drawn), the pKi in experiment [2] was below 5.00; in [3], 5.61. In addition, in experiment [5], the pEC50 is below 5.00.
For `NC[C@@H]1OC2(CCCCC2)Cc2c1ccc(O)c2O`, the Intrinsic activity in experiment [1] came to 65%; in experiment [4], 56%. Moreover, the negative-log Ki (pKi) is 6.32 in experiment [2] and 5.33 in experiment [3]. In [5], this molecule gave a negative logarithm of the EC50 (pEC50) of 5.18.
Regarding `CC[C@@H]1Cc2c(ccc(O)c2O)[C@H](CN)O1`, the Intrinsic activity in experiment [1] was determined as 89%; in [4], 81%. Also, the pKi in experiment [2] is 6.78; in experiment [3], 5.45. For the same molecule, the pEC50 in [5] was 4.97.
For the molecule `NC[C@@H]1OC(Cc2ccccc2)Cc2c1ccc(O)c2O` (stereo partly drawn), the Intrinsic activity in [1] came out at 93%. Also, the pKi was 6.35 in [2] and 5.83 in experiment [3]. The molecule further had a pEC50 in experiment [5] below 5.00.
The corresponding values for `NC[C@@H]1OC(c2ccc(I)cc2)Cc2c1ccc(O)c2O` (stereo partly drawn) are 161%, 7.86, 5.98 and below 5.00.
